Measurements taken from ChEMBL document CHEMBL4373749, “Design and Catalyzed Activation of Tak-242 Prodrugs for Localized Inhibition of TLR4-Induced Inflammation” (ACS Med Chem Lett, 2020).

Legend:
Toll-like receptor 4 [1] = biological target: T1, Toll-like receptor 4 (Homo sapiens, UniProt O00206); assay: Inhibition of human TLR4 expressed in HEK-Blue cells assessed as decrease in LPS-induced TLR4 response at 15 uM incubated for 1 hr followed by LPS stimulation and further incubated for 22 hrs by cell based reporter assay
Outline: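 HEK TLR4 reporter cells exposed to compound across a concentration range, then stimulated with LPS. Read-out is optical density at 650 nm. Complete suppression was defined as the OD650 of cells given racemic reference inhibitor at 15 μM. IC50 values were derived from the concentration-response data.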

Toll-like receptor 4 [2] = biological target: T1, Toll-like receptor 4; assay: Inhibition of human TLR4 expressed in HEK-Blue cells assessed as decrease in LPS-induced TLR4 response incubated for 1 hr followed by LPS stimulation and further incubated for 22 hrs by cell based reporter assay
[3] = Stability of compound in phosphate buffered saline containing 5% DMSO assessed as compound remaining at 0.01 mg/ml at pH 7.4 measured after 1 day by HPLC analysis; assay type: physicochemical; conditions: read-out: Stability
Outline: (§1)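 Incubation at 37 °C in phosphate buffered saline, pH 7.4, containing 5% DMSO. Aqueous stability was followed over time.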

[4] = Stability of compound in phosphate buffered saline containing 5% DMSO at 0.01 mg/ml at pH 7.4 by HPLC analysis; assay type: physicochemical; conditions: buffer; outline: as §1
[5] = biological target: T2, Oxygen-insensitive NAD(P)H nitroreductase (Escherichia coli K-12, UniProt P38489); assay: Prodrug conversion in PBS containing 5% DMSO assessed as Escherichia coli nitroreductase-mediated activation by measuring reduced amine intermediate metabolite formation at 0.01 mg/ml at pH 7.4 in presence of […] by HPLC analysis; assay type: ADME; conditions: isolated protein
T2 sequence (P38489 whole entry): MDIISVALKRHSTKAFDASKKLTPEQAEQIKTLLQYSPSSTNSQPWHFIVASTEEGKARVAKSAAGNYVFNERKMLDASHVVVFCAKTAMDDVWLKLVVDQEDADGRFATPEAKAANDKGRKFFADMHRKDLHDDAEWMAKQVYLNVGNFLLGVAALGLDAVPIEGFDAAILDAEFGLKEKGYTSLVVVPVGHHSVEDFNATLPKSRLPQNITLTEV
Outline: (§2)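 Nitroreductase from E. coli (2 units/mL) with NADPH (1 mg/mL) in PBS, pH 7.4, containing 5% DMSO. The reaction was monitored by HPLC.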

[6] = biological target: T2, Oxygen-insensitive NAD(P)H nitroreductase; assay: Prodrug conversion in PBS containing 5% DMSO assessed as Escherichia coli nitroreductase-mediated activation by measuring release of ethyl (6R)-6-[(2-chloro-4-fluorophenyl)sulfamoyl]cyclohexene-1-carboxylate parent drug at 0.01 mg/ml at pH 7.4 in presence of […] by HPLC analysis; conditions: isolated protein; outline: as §2
[7] = biological target: T2, Oxygen-insensitive NAD(P)H nitroreductase; assay: Prodrug conversion in PBS containing 5% DMSO assessed as Escherichia coli nitroreductase-mediated activation by measuring increased consumption of prodrug at 0.01 mg/ml at pH 7.4 in presence of […] by HPLC analysis; conditions: isolated protein; outline: as §2

T1 sequence (O00206 whole entry): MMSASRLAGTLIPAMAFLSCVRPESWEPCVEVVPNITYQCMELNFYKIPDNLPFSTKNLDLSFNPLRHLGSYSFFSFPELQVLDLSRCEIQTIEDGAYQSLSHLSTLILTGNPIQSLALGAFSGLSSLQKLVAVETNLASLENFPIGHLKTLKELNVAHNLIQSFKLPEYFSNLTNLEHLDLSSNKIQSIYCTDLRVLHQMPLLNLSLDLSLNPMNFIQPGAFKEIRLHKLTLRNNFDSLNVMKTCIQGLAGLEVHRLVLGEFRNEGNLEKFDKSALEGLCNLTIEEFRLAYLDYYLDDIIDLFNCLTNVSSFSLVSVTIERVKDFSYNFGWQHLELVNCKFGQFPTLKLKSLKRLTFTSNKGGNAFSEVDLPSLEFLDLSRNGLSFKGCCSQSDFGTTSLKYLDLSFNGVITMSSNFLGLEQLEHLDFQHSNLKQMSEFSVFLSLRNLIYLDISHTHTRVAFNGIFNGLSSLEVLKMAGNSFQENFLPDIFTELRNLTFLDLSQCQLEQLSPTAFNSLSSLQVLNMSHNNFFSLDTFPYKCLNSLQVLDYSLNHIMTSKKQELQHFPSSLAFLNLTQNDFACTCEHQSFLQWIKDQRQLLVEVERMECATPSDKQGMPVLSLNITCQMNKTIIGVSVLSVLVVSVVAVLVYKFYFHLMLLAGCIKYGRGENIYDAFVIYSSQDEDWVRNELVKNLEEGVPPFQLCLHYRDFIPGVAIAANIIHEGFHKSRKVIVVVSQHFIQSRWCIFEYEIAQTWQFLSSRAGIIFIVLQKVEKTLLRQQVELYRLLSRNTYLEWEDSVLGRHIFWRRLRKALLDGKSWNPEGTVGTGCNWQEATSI

Row | Compound | inhibition (Toll-like receptor 4 [1]) | IC50 (Toll-like receptor 4 [2]) | remaining at 24 h, 0.01 mg/ml [3] | Stability [4] | Drug metabolism [5] | Drug metabolism [6] | Drug metabolism [7]
1 | CCOC(=O)C1=CCCCC1S(=O)(=O)Nc1ccc(F)cc1Cl (racemic) | 100% | 40 nM | – | – | – | – | –
2 | C#CCOC(=O)N(c1ccc(F)cc1Cl)S(=O)(=O)C1CCCC=C1C(=O)OCC (racemic) | – | – | 25% | Unstable | – | – | –
3 | C#CCN(c1ccc(F)cc1Cl)S(=O)(=O)C1CCCC=C1C(=O)OCC (racemic) | – | – | – | Stable | – | – | –
4 | CCOC(=O)C1=CCCCC1S(=O)(=O)N(Cc1ccc([N+](=O)[O-])cc1)c1ccc(F)cc1Cl (racemic) | – | – | – | Stable | Metabolite_Detected | Metabolite_Detected | Metabolite_Detected
5 | CCOC(=O)C1=CCCCC1S(=O)(=O)N(C(=O)OCc1ccc([N+](=O)[O-])cc1)c1ccc(F)cc1Cl (racemic) | – | – | 85% | Unstable | Metabolite_Notdetected | Metabolite_Detected | Metabolite_Detected
